Here are results for 15 compounds from ChEMBL document CHEMBL1667755, “2-hydroxyisoquinoline-1,3(2H,4H)-diones as inhibitors of HIV-1 integrase and reverse transcriptase RNase H domain: influence of the alkylation of position 4” (Eur J Med Chem, 2011).

Where only a bound is given, the exact number is not on record here.

For data set [1], the target named is Human immunodeficiency virus type 1 reverse transcriptase (Human immunodeficiency virus 1, UniProt Q72547). Description: Inhibition of recombinant HIV-1 reverse transcriptase RNase H domain after 10 mins. In a few lines:
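Recombinant HIV-1 RT (4.5 pmol) preincubated with compound 10 min at 37 °C. Then added: 3H-RNA/DNA duplex (E. coli RNA polymerase transcript of calf thymus ssDNA, 20,000 cpm) in 50 mM Tris-HCl pH 8.0, 10 mM DTT, 6 mM MgCl2, 80 mM KCl; 10 min at 37 °C. Stopped with cold 10% TCA/0.1 M pyrophosphate; filter-bound radioactivity counted.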

Data set [2] is described as follows: Cytotoxicity against human MT4 cells by MTT assay. It is filed as cell-based.
The subject of data set [3] is Human immunodeficiency virus 1. Nature of the data set: Antiviral activity against HIV1 3B infected in human MT4 cells assessed as inhibition of virus-induced cytopathic effect by MTT assay. As to conditions: Human immunodeficiency virus 1, 3B; call rule not given here. It is filed as functional, organism-based. In a few lines: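 MT-4 cells infected with 100-300 CCID50 of HIV-1 IIIB (dose titrated in MT-4 cells) in the presence of 5-fold serial drug dilutions. Protection from virus-induced cytopathic effect read by MTT reduction to formazan, measured spectrophotometrically.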

In data set [4] the target is Human immunodeficiency virus type 1 integrase (Human immunodeficiency virus 1, UniProt Q7ZJM1). Nature of the data set: Inhibition of HIV-1 integrase after 1 hr by immunosorbent assay. A digest of the protocol: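 Overall integration ELISA. Substrate is annealed oligos (7 nM), one 3'-biotin-labelled and one 5'-digoxigenin-labelled, with integrase at […] as written. Reaction 1 h at 37 °C, then immunodetection on avidin-coated plates. IC50 is the mean ± SD of at least three independent experiments.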
Chain of Human immunodeficiency virus type 1 integrase (Q7ZJM1 whole entry): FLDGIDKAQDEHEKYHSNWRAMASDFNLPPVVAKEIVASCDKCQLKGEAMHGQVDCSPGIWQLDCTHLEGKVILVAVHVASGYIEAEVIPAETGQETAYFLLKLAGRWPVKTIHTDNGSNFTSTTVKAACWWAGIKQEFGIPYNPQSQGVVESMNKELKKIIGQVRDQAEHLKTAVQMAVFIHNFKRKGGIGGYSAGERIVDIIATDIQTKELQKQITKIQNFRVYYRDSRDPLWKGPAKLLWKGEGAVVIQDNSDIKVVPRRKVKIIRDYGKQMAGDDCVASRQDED

The subject of data set [5] is Human immunodeficiency virus 1. Nature of the data set: Selectivity ratio of IC50 for recombinant HIV-1 reverse transcriptase RNase H domain to IC50 for HIV-1 integrase.

Regarding `O=C1c2ccccc2C(Cc2ccccc2)C(=O)N1O` (centres undefined), the half-inhibitory concentration (IC50) (as a rule, the concentration needed to halve the response being measured) is “Not Active” in data set [1] and 37.7 µM in data set [4]. In data set [2], it took 95 µM to reach half-maximal cytotoxicity (CC50). Also, the concentration giving a half-maximal response (EC50) (in general, the concentration needed to bring the measured effect to its halfway point) in data set [3] is > 95 µM.

As for `CCCC1C(=O)N(O)C(=O)c2ccccc21` (centres undefined), the half-maximal inhibitory concentration (IC50) in data set [1] (read-out: IC50) came out at 46.8 µM; in data set [4], 21.1 µM. Further, half-maximal cytotoxicity in data set [2] (CC50) was put at 25.4 µM. For the same compound, the EC50 in data set [3] is > 25.4 µM.

Turning to `O=C1c2ccccc2C(Cc2ccc(C(F)(F)F)cc2)C(=O)N1O` (centres undefined), the 50% inhibitory concentration (IC50) was determined as 42.7 µM in data set [1] (read-out: IC50) and 23.2 µM in data set [4]. Further, the CC50 (commonly the concentration at which the toxic effect on the cells reaches its halfway point) in data set [2] is 6 µM. Also, the EC50 in data set [3] is > 6 µM.

As to `CCCCC1C(=O)N(O)C(=O)c2ccccc21` (centres undefined), the IC50 was determined as 13.2 µM in data set [1] (read-out: IC50) and 40.2 µM in data set [4]. Also, the CC50 in data set [2] was 25.4 µM. For the same compound, the concentration for a half-maximal effect (EC50) in data set [3] is > 25.4 µM.

Consider `Cc1ccc(CC2C(=O)N(O)C(=O)c3ccccc32)cc1` (centres undefined), for which the 50% inhibitory concentration (IC50) in data set [1] (read-out: IC50) worked out at 80 µM; in data set [4] it was 3.4 µM. The CC50 in data set [2] worked out at 5.5 µM. Besides, the EC50 in data set [3] was > 5.5 µM.

Take `CCCCCCCc1c(O)n(O)c(=O)c2ccccc12`: the figures for the IC50 in data set [1] (read-out: IC50) and in data set [4] were 45 µM and 113 µM, respectively. Also, in data set [5], the Ratio IC50 stood at 0.4.

In the case of `CCCCCC1C(=O)N(O)C(=O)c2ccccc21` (centres undefined), the values for the half-inhibitory concentration (IC50) in data set [1] (read-out: IC50) and in data set [4] were 33.6 µM and 1.35 µM, respectively. This compound also displayed a cytotoxic concentration (CC50) in data set [2] of 98.3 µM. In addition, in data set [3], the 50% effective concentration (EC50) is > 98.3 µM.

For `O=C1c2ccccc2C(CCCc2ccccc2)C(=O)N1O` (centres undefined), the IC50 stood at 66.8 µM in data set [1] (read-out: IC50) and 2.6 µM in data set [4]. In addition, the cytotoxic concentration (CC50) in data set [2] is 5.2 µM. The EC50 in data set [3] is > 5.2 µM.

With `CC1C(=O)N(O)C(=O)c2ccccc21` (centres undefined), the IC50 in data set [1] (read-out: IC50) amounted to 38.8 µM; in data set [4], 3.3 µM. The compound also displayed a CC50 in data set [2] of 250 µM. Besides, the EC50 in data set [3] is > 250 µM.

On to `O=C1c2ccccc2C(CCc2ccccc2)C(=O)N1O` (centres undefined), for which the IC50 result in data set [1] is “Not Active”; in data set [4] it was 27.8 µM. In data set [2], this compound gave a 50% cytotoxic concentration (CC50) of 30 µM. In data set [3], the 50% effective concentration (EC50) is > 30 µM.

Take `CC(C)C1C(=O)N(O)C(=O)c2ccccc21` (centres undefined): the IC50 in data set [1] (read-out: IC50) was determined as 18.5 µM; in data set [4], 35.5 µM. Besides, the CC50 in data set [2] was determined as 122 µM. Moreover, the EC50 in data set [3] was > 122 µM.

For the compound `CCCCCCc1c(O)n(O)c(=O)c2ccccc12`, the figures for the concentration for half-maximal inhibition (IC50) in data set [1] (read-out: IC50) and in data set [4] were 7.8 µM and 45.4 µM, respectively. The compound further returned a CC50 in data set [2] of 128 µM. The EC50 in data set [3] is > 128 µM.

For the compound `CCCCCCC1C(=O)N(O)C(=O)c2ccccc21` (centres undefined), the results for the half-inhibitory concentration (IC50) in data set [1] (read-out: IC50) and in data set [4] were 38 µM and 11.4 µM, respectively. The compound further registered a half-maximal cytotoxic concentration (CC50) in data set [2] of 4.4 µM. For the same compound, the EC50 in data set [3] is > 4.4 µM.

Regarding `CCC1C(=O)N(O)C(=O)c2ccccc21` (centres undefined), the IC50 in data set [1] (read-out: IC50) came to 70 µM; in data set [4], 15.7 µM. Also, the half-maximal cytotoxic concentration (CC50) in data set [2] turned out to be 250 µM. Moreover, in data set [3], the EC50 was > 250 µM.

Take `O=c1c2ccccc2c(Cc2ccccc2)c(O)n1O`: the half-maximal inhibitory concentration (IC50) amounted to 14.9 µM in data set [1] (read-out: IC50) and 39.9 µM in data set [4]. The compound also yielded a half-maximal cytotoxic concentration (CC50) in data set [2] of 88 µM. Also, the EC50 in data set [3] was > 88 µM.
